Measured values as given in ChEMBL document CHEMBL1926519, “B-Ring-modified and/or 5-demethylated nobiletin congeners: inhibitory activity against pro-MMP-9 production” (Bioorg Med Chem, 2011).
pIC50: −log10 of the molar value. Activity calls are given as the source filed them. No cut-off for these calls is given here.

Tests used:
[1] = Cytotoxicity against human SRA 01/04 cells at 64 uM after 24 hrs by LDH release assay; format: cell-based
Outline: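 SRA01/04 lens epithelial cells seeded at 5,000/well, after 15–18 h washed with serum-free medium and exposed 24 h to test sample, final 64 lmol/L from DMSO stock. LDH in supernatant read at 570 nm. Percent specific release = (S−N)/(P−N)×100, P being 0.2% Tween-20 lysis and N cell- and serum-free medium. Triplicate means.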

[2] = Inhibition of PMA-stimulated pro MMP9 production in human SRA 01/04 cells after 24 hrs by SDS-PAGE based gelatin zymography assay; format: functional, cell-based
Outline: (§1)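 Confluent SRA01/04 cells (DMEM, 20% heat-inactivated FBS, 37 °C, 5% CO2) treated 24 h with test sample at 0.25, 1, 4, 16, 64 µM plus PMA 10 nM or TNF-a 10 ng/mL. Media run on 10% SDS–PAGE with 0.6 mg/mL gelatin, incubated at 37 °C in Tris–HCl pH 7.5/CaCl2/ZnCl2, Coomassie-stained. Pro-MMP-9 bands quantified densitometrically, giving IC50, triplicate means.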

[3] = Inhibition of TNFalpha-stimulated pro MMP9 production in human SRA 01/04 cells after 24 hrs by SDS-PAGE based gelatin zymography assay; format: functional, cell-based; outline: as §1
[4] = Ratio of IC50 for PMA-stimulated pro MMP9 production in human SRA 01/04 cells to IC50 for TNFalpha-stimulated pro MMP9 production in human SRA 01/04 cells; format: functional
Homo sapiens = species on record: Homo sapiens; assay: Inhibition of PMA-stimulated pro MMP9 production in human SRA 01/04 cells at 64 uM after 24 hrs by SDS-PAGE based gelatin zymography assay; format: functional, cell-based

Row | Compound | Activity [1] | pIC50 [2] | pIC50 [3] | Ratio IC50 [4] | inhibition (Homo sapiens)
1 | COc1cc(OC)cc(-c2cc(=O)c3c(OC)c(OC)c(OC)c(OC)c3o2)c1 | Non-toxic | 4.92 | 4.59 | – | –
2 | COc1c(OC)c(OC)c2c(=O)cc(-c3cc(O)cc(O)c3)oc2c1OC | Non-toxic | 5.09 | 4.62 | – | –
3 | COc1c(OC)c(OC)c2c(=O)cc(-c3cccc(OCc4ccccc4)c3)oc2c1OC | Toxic | – | – | – | –
4 | COc1c(OC)c(OC)c2c(=O)cc(-c3ccccc3O)oc2c1OC | Non-toxic | 6.40 | 4.17 | 170 | –
5 | COc1c(OC)c(OC)c2c(=O)cc(-c3ccc(O)cc3)oc2c1OC | Non-toxic | 5.59 | 4.84 | – | –
6 | COc1c(OC)c(OC)c2c(=O)cc(-c3ccc(OCc4ccccc4)cc3)oc2c1OC | Toxic | – | – | – | –
7 | COc1ccc(-c2cc(=O)c3c(O)c(OC)c(OC)c(OC)c3o2)cc1OC [5-DEMETHYLNOBILETIN] | Non-toxic | 5.52 | 4.37 | 14 | inactive
8 | COc1cc(-c2cc(=O)c3c(O)c(OC)c(OC)c(OC)c3o2)ccc1O | Non-toxic | 6.15 | 4.97 | 15 | –
9 | COc1ccc(-c2cc(=O)c3c(O)c(OC)c(OC)c(OC)c3o2)cc1O | Non-toxic | 5.82 | 4.53 | – | inactive
10 | COc1c(OC)c(OC)c2c(=O)cc(-c3cccc(O)c3)oc2c1OC | Non-toxic | 5.60 | 4.63 | – | inactive
11 | COc1ccccc1-c1cc(=O)c2c(OC)c(OC)c(OC)c(OC)c2o1 | Non-toxic | 4.86 | 4.62 | – | –
12 | COc1c(OC)c(O)c2c(=O)cc(-c3ccc(O)cc3)oc2c1OC [XANTHOMICROL] | Non-toxic | 5.46 | 4.65 | 6 | –
13 | COc1cccc(-c2cc(=O)c3c(OC)c(OC)c(OC)c(OC)c3o2)c1 | Non-toxic | 5.26 | 4.81 | – | –
14 | COc1ccc(-c2cc(=O)c3c(OC)c(OC)c(OC)c(OC)c3o2)cc1 [TANGERETIN] | Non-toxic | 5.17 | 4.48 | – | –
